In series [1] the target is T1, 5-hydroxytryptamine receptor 1A (Homo sapiens, UniProt P08908).
T1 sequence (P08908 whole entry): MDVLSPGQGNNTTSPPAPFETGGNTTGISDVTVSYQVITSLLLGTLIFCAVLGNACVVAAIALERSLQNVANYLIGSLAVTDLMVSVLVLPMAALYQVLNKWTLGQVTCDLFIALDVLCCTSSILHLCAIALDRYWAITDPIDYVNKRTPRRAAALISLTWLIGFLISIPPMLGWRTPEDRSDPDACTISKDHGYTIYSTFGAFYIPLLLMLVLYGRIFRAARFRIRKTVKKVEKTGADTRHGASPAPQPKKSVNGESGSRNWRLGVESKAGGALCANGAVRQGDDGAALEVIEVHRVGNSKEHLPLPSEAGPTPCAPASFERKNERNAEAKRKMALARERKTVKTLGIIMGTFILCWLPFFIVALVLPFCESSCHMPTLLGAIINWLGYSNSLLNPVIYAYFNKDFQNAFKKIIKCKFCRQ
Nature of the series: Displacement of [3H]-8-OH-DPAT from human 5HT1A receptor expressed in HEK293 cells incubated for 1 hr by liquid scintillation counter method. Format: cell-based. The settings on record: read-out: Ki. A digest of the protocol:
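HEK293 cells stably expressing human 5-HT1AR; membranes in 50 mM Tris–HCl, 0.1 mM EDTA, 4 mM MgCl2, 10 μM pargyline, 0.1% ascorbate; incubated 1 h at room temperature, then filtered. Nonspecific binding defined with 10 μM 5-HT.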

Series [2] has as its target 5-hydroxytryptamine receptor 2A (Homo sapiens, UniProt P28223). The experiment in a line: Displacement of [3H]ketanserin from human 5HT2A receptor expressed in CHOK1 cells incubated for 1 hr by liquid scintillation counter method. In kind it is cell-based. To be noted: read-out: Ki. (Displacement assays read how much labelled ligand stays bound in the presence of the test substance.)

The next series has as its target D(2) dopamine receptor (Homo sapiens, UniProt P14416). The experiment in a line: Displacement of [3H]-methylspiperone from human D2 long receptor expressed in HEK293 cells measured after 1 hr by liquid scintillation counter method. In kind it is cell-based. A digest of the protocol:
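HEK293 membranes stably expressing human D2L receptor, incubated 1 h at 37°C, then filtered and retained radioactivity counted; (+)-butaclamol 1 μM defines nonspecific binding. Tested in triplicate at 7–8 concentrations (10⁻¹¹–10⁻⁴ M); Ki via Cheng-Prusoff, averaged over at least two independent experiments.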

In series [3] the target is 5-hydroxytryptamine receptor 6 (Homo sapiens, UniProt P50406). The experiment in a line: Displacement of [3H]LSD from human 5HT6 receptor expressed in HEK293 cells measured after 1 hr by liquid scintillation counter method. Format: cell-based.
The target in series [4] is 5-hydroxytryptamine receptor 7 (Homo sapiens, UniProt P34969). The experiment in a line: Displacement of [3H]-5-CT from human 5HT7 receptor expressed in HEK293 cells measured after 1 hr by liquid scintillation counter method. Format: cell-based. To be noted: read-out: Ki.
In series [5] the test system is HepG2. The experiment in a line: Cytotoxicity against human HepG2 cells assessed as reduction in cell viability measured after 24 hrs by Prestoblue assay. In kind it is cell-based. To be noted: HepG2, 24 h. In outline:
(§1)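 HepG2 cells seeded at 2x10^4 per well in DMEM with 10% FBS, grown 24 h (37°C, 5% CO2), then exposed 24 h to 1, 10, 50 and 100 μM compound. Viability read with PrestoBlue (fluorescence); membrane damage by ToxiLight (luminescence).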

In series [6] the test system is HepG2. The experiment in a line: Cytotoxicity against human HepG2 cells assessed as cell membrane damage measured after 24 hrs by Toxilight assay. Format: cell-based. To be noted: HepG2, 24 h. A digest of the protocol:
as §1

The target in series [7] is T2, Muscarinic acetylcholine receptor M1 (Homo sapiens) (UniProt P11229).
T2 sequence (whole entry): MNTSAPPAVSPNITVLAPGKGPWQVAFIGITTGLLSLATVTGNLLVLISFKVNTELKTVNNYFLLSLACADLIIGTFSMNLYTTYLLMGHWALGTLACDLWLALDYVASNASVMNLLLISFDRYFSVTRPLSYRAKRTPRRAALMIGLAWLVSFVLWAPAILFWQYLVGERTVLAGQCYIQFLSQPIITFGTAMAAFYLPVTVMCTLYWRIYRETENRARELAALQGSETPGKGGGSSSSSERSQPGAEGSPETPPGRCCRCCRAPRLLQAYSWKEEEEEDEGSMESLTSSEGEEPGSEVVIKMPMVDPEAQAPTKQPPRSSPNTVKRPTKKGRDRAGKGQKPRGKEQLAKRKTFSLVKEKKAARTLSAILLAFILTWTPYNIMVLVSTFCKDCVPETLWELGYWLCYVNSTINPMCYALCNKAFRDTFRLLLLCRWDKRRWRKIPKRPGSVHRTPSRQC
The experiment in a line: Displacement of [3H] pirenzepine from human recombinant muscarinic M1 receptor at 10^-6 M measured after 60 mins by scintillation counter method relative to control.

Series [8] has as its target T3, 5-hydroxytryptamine receptor 2C (Homo sapiens) (UniProt P28335).
T3 sequence (whole entry): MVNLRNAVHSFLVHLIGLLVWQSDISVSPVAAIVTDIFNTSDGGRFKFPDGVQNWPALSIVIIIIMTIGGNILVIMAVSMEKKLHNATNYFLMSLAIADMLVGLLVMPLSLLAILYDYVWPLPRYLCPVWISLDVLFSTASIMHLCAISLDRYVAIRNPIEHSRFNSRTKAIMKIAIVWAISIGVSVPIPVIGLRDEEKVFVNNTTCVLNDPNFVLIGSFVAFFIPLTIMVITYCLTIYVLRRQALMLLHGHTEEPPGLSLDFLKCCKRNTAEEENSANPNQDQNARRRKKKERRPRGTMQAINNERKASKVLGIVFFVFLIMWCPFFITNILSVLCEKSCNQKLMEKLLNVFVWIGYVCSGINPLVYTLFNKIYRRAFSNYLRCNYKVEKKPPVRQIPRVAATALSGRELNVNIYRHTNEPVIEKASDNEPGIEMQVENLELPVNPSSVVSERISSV
Nature of the series: Agonist activity at human 5HT2C serotonin receptor at 10^-5 M relative to control.

Series [9] has as its target T3, 5-hydroxytryptamine receptor 2C (Homo sapiens). The experiment in a line: Antagonist activity at human 5HT2C serotonin receptor at 10^-5 M relative to control. On the set-up: scale not given: the % may be the effect or the level left.
The target of the next series is hERG (KCNH2) (Homo sapiens, UniProt Q12809). The experiment in a line: Displacement of [3H] dofetilide from human recombinant ERG at 10^-6 M measured after 60 mins by scintillation counting method relative to control. To be noted: probe [3H]dofetilide.
Series [10] concerns the target 5-hydroxytryptamine receptor 2B (Homo sapiens) (UniProt P41595). The experiment in a line: Antagonist activity at human recombinant 5HT2B receptor expressed in CHOK1 cells at 10^-6 M measured after 30 mins by HTRF assay relative to control. Format: cell-based. On the set-up: scale not given: the % may be the effect or the level left. Background: In TR-FRET formats the signal depends on donor and acceptor labels being close together.

Series [11] concerns Rattus norvegicus. Nature of the series: Reversal of scopolamine induced cognitive impairment impairment in Sprague-Dawley rat at 1 mg/kg, po pre treated for 2 hrs followed by scopolamine addition further treated for 30 mins and measured after 1 hr by novel object recognition test. Format: functional, organism-based. In outline:
(§2)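 Male Sprague–Dawley rats (~250 g); open-field habituation 5 min 24 h before test. Compounds p.o. 120 min and scopolamine 1.25 mg/kg i.p. 30 min before 3-min familiarization trial; 3-min recognition trial 1 h later. Exploration video-tracked; discrimination index computed; one-way ANOVA with Newman–Keuls; n = 9–10 per group; mean ± SEM.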

Series [12] relates to Rattus norvegicus. The experiment in a line: Reversal of scopolamine induced cognitive impairment in Sprague-Dawley rat assessed increase in discrimination index at 0.3 mg/kg, po cotreated with 0.3 mg/kg of donepezil pre treated for 2 hrs followed by scopolamine addition further treated for 30 mins and measured after 1 hr by novel object recognition test. In kind it is functional, organism-based. In outline: as §2

The next series is described as follows: in vitro. To be noted: rat, microsomes.

One may read the Ki as the dissociation constant of the complex between target and ligand, obtained from inhibition or displacement. What is called IC50 is the concentration at which inhibition is half-maximal. Usually inhibition stands for the change of the read-out against control, counted positive when it falls. As usually defined, the half-life is the time in which the quantity being followed falls by half.

The source made the active and inactive calls. The calls are words filed in the database; no cut-off is given here.

5-hydroxytryptamine receptor 7, sequence (P34969 whole entry): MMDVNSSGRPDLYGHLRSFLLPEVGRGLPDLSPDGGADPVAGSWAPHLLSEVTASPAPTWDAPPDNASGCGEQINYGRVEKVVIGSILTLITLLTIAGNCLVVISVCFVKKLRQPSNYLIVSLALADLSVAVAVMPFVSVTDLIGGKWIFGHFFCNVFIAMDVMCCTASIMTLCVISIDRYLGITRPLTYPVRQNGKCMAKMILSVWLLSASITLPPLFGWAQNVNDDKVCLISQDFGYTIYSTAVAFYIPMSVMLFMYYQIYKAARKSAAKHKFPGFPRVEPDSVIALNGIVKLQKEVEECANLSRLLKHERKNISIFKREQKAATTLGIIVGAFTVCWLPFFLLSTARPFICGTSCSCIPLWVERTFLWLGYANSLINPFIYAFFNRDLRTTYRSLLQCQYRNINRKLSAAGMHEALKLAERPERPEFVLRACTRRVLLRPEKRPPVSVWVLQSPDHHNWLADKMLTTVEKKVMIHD
5-hydroxytryptamine receptor 2B (Homo sapiens), sequence (P41595 whole entry): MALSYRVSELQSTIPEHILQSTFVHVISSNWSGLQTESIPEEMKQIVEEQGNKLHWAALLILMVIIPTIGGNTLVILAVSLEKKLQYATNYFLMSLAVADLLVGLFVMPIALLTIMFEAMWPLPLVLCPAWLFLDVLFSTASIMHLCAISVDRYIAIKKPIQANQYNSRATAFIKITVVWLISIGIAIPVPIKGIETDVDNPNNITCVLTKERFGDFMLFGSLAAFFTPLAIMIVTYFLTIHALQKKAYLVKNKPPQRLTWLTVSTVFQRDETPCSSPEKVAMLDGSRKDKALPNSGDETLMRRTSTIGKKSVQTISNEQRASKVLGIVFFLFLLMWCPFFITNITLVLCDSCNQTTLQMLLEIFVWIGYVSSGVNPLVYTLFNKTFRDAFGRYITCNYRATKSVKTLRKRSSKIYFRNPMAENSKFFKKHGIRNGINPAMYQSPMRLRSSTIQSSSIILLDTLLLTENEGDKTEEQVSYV
5-hydroxytryptamine receptor 2A, sequence (P28223 whole entry): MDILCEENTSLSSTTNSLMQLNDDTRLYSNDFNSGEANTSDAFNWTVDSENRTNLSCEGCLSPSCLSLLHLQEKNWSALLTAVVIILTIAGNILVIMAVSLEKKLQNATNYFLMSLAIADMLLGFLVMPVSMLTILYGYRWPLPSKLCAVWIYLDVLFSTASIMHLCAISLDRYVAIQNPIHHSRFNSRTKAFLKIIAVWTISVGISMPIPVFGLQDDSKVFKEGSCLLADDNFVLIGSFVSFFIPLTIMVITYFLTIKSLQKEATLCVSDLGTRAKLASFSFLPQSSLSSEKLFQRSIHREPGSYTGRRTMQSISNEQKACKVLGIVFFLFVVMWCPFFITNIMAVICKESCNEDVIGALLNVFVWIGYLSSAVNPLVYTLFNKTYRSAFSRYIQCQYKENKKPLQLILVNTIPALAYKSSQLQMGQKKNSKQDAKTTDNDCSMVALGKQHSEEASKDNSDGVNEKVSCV
hERG (KCNH2), sequence (Q12809 whole entry): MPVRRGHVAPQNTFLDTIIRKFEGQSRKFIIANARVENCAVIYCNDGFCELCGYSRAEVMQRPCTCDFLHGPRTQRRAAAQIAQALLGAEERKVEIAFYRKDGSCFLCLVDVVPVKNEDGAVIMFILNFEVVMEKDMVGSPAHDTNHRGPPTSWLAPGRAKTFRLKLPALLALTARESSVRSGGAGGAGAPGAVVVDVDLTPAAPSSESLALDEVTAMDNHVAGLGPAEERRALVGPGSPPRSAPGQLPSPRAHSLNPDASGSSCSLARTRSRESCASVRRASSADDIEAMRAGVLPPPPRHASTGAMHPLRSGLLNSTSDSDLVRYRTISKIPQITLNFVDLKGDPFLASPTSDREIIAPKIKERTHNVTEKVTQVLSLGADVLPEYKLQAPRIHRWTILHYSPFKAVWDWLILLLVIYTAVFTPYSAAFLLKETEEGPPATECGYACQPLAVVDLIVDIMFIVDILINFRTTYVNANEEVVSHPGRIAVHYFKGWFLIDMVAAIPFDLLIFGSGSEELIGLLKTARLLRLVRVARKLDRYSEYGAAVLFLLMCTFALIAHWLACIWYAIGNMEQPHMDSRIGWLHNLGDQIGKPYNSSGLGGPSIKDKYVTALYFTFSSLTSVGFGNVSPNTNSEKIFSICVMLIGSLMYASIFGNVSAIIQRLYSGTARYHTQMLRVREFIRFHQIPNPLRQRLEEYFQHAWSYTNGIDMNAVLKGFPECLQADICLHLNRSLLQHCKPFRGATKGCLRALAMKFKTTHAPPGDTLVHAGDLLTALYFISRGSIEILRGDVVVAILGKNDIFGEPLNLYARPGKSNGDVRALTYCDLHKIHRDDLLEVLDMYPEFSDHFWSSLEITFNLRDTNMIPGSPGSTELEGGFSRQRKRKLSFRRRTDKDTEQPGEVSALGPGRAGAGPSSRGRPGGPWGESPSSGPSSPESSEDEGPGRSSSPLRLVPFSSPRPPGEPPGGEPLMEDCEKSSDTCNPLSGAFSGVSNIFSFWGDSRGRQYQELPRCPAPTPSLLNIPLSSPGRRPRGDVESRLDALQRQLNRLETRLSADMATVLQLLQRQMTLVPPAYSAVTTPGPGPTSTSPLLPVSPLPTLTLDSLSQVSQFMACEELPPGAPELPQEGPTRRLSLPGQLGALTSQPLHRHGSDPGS
D(2) dopamine receptor, sequence (P14416 whole entry): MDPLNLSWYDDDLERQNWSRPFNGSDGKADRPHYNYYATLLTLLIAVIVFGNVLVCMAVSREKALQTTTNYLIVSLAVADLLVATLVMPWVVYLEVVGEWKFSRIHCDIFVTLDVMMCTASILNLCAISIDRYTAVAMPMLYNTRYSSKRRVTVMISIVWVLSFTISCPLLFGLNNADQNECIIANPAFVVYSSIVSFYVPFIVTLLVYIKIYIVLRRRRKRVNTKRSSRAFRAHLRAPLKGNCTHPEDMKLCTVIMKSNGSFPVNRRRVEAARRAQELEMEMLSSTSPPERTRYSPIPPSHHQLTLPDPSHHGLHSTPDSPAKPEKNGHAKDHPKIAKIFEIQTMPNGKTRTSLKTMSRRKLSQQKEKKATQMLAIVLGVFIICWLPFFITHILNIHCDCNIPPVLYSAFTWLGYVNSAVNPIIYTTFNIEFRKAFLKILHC
5-hydroxytryptamine receptor 6, sequence (P50406 whole entry): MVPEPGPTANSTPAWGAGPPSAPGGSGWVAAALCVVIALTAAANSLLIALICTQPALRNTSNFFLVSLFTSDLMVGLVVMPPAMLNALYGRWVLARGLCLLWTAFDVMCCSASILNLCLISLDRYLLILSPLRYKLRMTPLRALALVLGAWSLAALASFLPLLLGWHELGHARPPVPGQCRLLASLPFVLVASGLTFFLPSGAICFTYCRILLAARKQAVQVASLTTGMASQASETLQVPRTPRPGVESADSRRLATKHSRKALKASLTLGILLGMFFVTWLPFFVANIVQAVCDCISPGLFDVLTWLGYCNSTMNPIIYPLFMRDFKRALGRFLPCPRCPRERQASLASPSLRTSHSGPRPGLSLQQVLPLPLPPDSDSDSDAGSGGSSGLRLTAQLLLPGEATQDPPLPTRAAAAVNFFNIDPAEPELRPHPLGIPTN

For `Cc1nc(N)[nH]c1-c1cn(S(=O)(=O)c2cccc3ccccc23)c2ccccc12.Cl`, the Ki in series [1] is above 10000 nM; in series [2], 490 nM; at D(2) dopamine receptor, 1170 nM; in series [3], 8 nM; in [4], 2510 nM. Moreover, the values for the IC50 in the series on HepG2 [5] and in the series on HepG2 [6] were 15700 nM and 18400 nM, respectively. Also, the inhibition in [7] was -0.3%. For the same compound, the Activity is 21.3% in series [8], 50.3% in series [9] and -2.8% in [10]. Also, the inhibition at 1 h, 1 µM at hERG (KCNH2) is 25.7%. Besides, the result in the series on Rattus norvegicus [11] and in the series on Rattus norvegicus [12] was Active. The half-life in “in vitro” worked out at 23 min.
